Laboratory results: ChEMBL document CHEMBL3352649, “2,2'-Dihydroxybenzophenones and their carbonyl N-analogues as inhibitor scaffolds for MDR-involved human glutathione transferase isoenzyme A1-1” (Bioorg Med Chem, 2014)

How the values were obtained:
[1] = molecular target: T1, Glutathione S-transferase A1 (Homo sapiens) (UniProt P08263); experiment: Inhibition of human GSTA1 activity assessed as conjugation between CDNB and GSH at 25 uM
T1 sequence (whole entry): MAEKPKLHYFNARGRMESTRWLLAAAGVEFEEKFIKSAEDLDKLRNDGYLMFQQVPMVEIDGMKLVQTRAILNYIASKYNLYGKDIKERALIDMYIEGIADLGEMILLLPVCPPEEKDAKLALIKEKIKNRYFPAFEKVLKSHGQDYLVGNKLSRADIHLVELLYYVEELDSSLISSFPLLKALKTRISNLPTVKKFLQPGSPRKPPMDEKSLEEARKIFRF
Procedure, shortened: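 1 mL of 100 mM potassium phosphate pH 6.5, 0.75 µmol GSH, 25 nmol compound (from 5 mM DMSO stock), enzyme; 1 min at 25 °C, then 0.3 µmol CDNB. Read at 340 nm. Remaining activity is relative to a 5 µL DMSO replacement, mean of three assays.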

[2] = molecular target: T2, Glutathione S-transferase A1 (Homo sapiens, UniProt P08263); experiment: Inhibition of human GSTA1 activity assessed as conjugation between CDNB and GSH
T2 sequence (P08263 whole entry): T1 sequence (whole entry)

[3] = molecular target: T2, Glutathione S-transferase A1; experiment: Mixed-type inhibition of human GSTA1 activity by double reciprocal Lineweaver-Burk graph

| inhibition [1] [%] | IC50 [2] [nM] | Ki [3] [nM] | SMILES |
| --- | --- | --- | --- |
| 0 | – | – | O=C(c1ccccc1O)c1ccccc1O |
| 87.7 | 240 | 360 | O=C(c1ccccc1O)c1cc(Br)ccc1O |
